This note sets out measurements from ChEMBL document CHEMBL3259611, “Suppression of inflammatory responses by handelin, a guaianolide dimer from Chrysanthemum boreale, via downregulation of NF-κB signaling and pro-inflammatory cytokine production” (J Nat Prod, 2014).

In assay [1] the test system is RAW264.7. The experiment in a line: Antiinflammatory activity in mouse RAW264.7 cells assessed as inhibition of LPS-induced COX2 protein expression at 40 uM after 16 hrs by Western blotting analysis relative to control. The format is functional. The method in brief: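 RAW 264.7 cells given LPS (1 μg/mL) with or without compound for 16 h. Cell lysates were Western blotted for iNOS and COX-2 (6−15% SDS-PAGE, PVDF, ECL detection). Performed in triplicate.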

Assay [2] deals with T1, Nuclear factor NF-kappa-B p105 subunit (Mus musculus) (UniProt P25799).
T1 sequence (whole entry): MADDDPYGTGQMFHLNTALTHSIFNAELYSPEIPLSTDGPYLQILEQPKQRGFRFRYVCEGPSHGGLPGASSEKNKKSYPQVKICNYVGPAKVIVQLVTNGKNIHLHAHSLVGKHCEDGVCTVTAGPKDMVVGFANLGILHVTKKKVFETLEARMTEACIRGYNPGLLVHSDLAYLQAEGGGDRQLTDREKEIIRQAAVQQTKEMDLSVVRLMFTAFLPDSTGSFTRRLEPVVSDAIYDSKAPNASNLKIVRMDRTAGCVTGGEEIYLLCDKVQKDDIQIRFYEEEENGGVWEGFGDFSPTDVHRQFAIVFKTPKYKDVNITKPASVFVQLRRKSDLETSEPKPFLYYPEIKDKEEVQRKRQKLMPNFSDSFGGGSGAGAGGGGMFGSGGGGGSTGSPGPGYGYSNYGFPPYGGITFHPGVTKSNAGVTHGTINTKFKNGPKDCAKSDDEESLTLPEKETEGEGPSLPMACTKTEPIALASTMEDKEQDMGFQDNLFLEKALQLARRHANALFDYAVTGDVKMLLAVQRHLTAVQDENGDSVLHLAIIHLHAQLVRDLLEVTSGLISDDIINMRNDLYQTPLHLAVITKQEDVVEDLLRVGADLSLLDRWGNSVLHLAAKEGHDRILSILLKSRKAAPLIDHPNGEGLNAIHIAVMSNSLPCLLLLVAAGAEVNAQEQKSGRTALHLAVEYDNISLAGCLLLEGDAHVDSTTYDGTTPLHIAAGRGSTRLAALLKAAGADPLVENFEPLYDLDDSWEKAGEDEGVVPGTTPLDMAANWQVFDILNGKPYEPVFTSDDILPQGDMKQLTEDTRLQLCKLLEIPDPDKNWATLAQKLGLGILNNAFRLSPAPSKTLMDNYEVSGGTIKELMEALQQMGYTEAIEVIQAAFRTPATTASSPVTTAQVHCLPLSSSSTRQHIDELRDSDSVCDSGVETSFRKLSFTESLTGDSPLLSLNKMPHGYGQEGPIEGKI
The experiment in a line: Inhibition of LPS-induced NFkappaB P50 protein nuclear translocation in mouse RAW264.7 cells at 10 uM after 30 mins by Western blotting analysis relative to control. The format is cell-based. The method in brief:
(§1)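 Macrophages were exposed to compound for 30 min before LPS stimulation, with proteins extracted 30 min later. Nuclear extracts were prepared in Tris/KCl/NP-40 lysis buffer, then 420 mM NaCl buffer, and the cytosolic fraction was kept for IκB-α. Western blot on PVDF with ECL detection. Tests in triplicate; representative of three separate experiments.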
(In general: Immunoblotting shows a protein as a band on a membrane.)

The test system of assay [3] is RAW264.7. In words: Antiinflammatory activity in mouse RAW264.7 cells assessed as inhibition LPS-induced TNF-alpha protein expression after 4 hrs by Western blotting analysis. Type of assay: functional, cell-based. The method in brief: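 RAW 264.7 cells stimulated with LPS (1 μg/mL) with or without compound for 4 h. Lysates were resolved by 6−15% SDS-PAGE and blotted to PVDF. Blocked in 5% milk/PBST, primary antibody overnight at 4 °C, secondary antibody 2 h, detected by ECL. Triplicate, representative of three experiments.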

The target of assay [4] is T2, JNK1/JNK2 (Mus musculus) (UniProt Q91Y86+Q9WTU6). In words: Inhibition LPS-induced JNK1/2 phosphorylation at Thr183/[…] in mouse RAW264.7 cells at 20 uM administered 30 mins prior to LPS challenge measured after 30 mins by Western blotting analysis. The format is cell-based. Summed up:
(§2)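 RAW 264.7 cells pretreated with compound for 30 min, then stimulated with LPS for 30 min. Protein extracts were Western blotted for phosphorylated ERK and JNK (SDS-PAGE, PVDF, ECL detection).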

Assay [5] has as its system RAW264.7. The experiment in a line: Inhibition of LPS-induced NFkappaB transcriptional activity in mouse RAW264.7 cells assessed as reduction of phosphorylated IkappaB-alpha level at 40 uM after 30 mins by Western blotting analysis relative to control. Type of assay: cell-based. Summed up:
as §1

Assay [6] concerns RAW264.7. The experiment in a line: Antiinflammatory activity in mouse RAW264.7 cells assessed as inhibition LPS-induced IL-1beta mRNA expression at 40 uM after 4 hrs by RT-PCR analysis relative to control. Type of assay: functional. Summed up:
(§3)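 RAW 264.7 cells stimulated with LPS (1 μg/mL) with or without compound for 4 h. Total RNA was isolated and cytokine mRNA was analysed by RT-PCR: 94 °C 4 min, then 25−30 cycles of 94/55/72 °C for 30 s each, then 72 °C 5 min. Products were run on 2% agarose and stained with SYBR-Safe. Triplicate, representative of three experiments.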

For assay [7], the system named is RAW264.7. The experiment in a line: Antiinflammatory activity in mouse RAW264.7 cells assessed as inhibition of LPS-induced nitric oxide production at 20 uM administered 30 mins prior to LPS challenge measured after 20 hrs by Griess assay relative to control. Type of assay: functional. The method in brief: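 RAW 264.7 cells at 3 × 10^5 cells/mL in phenol red-free 10% FBS DMEM, pretreated for 30 min, then given 1 μg/mL LPS for 20 h. Nitrite in the medium was read by Griess reaction at 540 nm against a sodium nitrite standard curve. % inhibition was calculated versus vehicle control, and IC50 by nonlinear regression. Mean ± SD of triplicates.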
For orientation: Nitrite, measured by Griess reagent, commonly stands in for NO production.

Assay [8] concerns RAW264.7. The experiment in a line: Antiinflammatory activity in mouse RAW264.7 cells assessed as inhibition LPS-induced miR-155 mRNA expression after 8 hrs by RT-PCR analysis. The format is functional, cell-based. The method in brief:
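LPS-stimulated RAW 264.7 cells, with or without compound, for 8 h. miR-155 measured by TaqMan qRT-PCR on 10 ng RNA, with stem-loop primer RT at 16 °C 30 min, 42 °C 30 min, 85 °C 5 min. Expression given as a ratio to β-actin. Mean ± SD of triplicates.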

Assay [9] relates to RAW264.7. In words: Antiinflammatory activity in mouse RAW264.7 cells assessed as inhibition LPS-induced TNF-alpha mRNA expression at 40 uM after 4 hrs by RT-PCR analysis relative to control. The format is functional. The method in brief:
as §3

Assay [10] addresses T2, JNK1/JNK2 (Mus musculus). The experiment in a line: Inhibition LPS-induced JNK1/2 phosphorylation at Thr183/[…] in mouse RAW264.7 cells at 10 uM administered 30 mins prior to LPS challenge measured after 30 mins by Western blotting analysis. The format is cell-based. Summed up:
as §2

Assay [11] addresses Mitogen-activated protein kinase 1 and 3 (ERK2 and ERK1) (Mus musculus) (UniProt P63085+Q63844). The experiment in a line: Inhibition LPS-induced ERK1/2 phosphorylation at Thr202/Tyr204 in mouse RAW264.7 cells at 10 uM administered 30 mins prior to LPS challenge measured after 30 mins by Western blotting analysis. Type of assay: cell-based. Summed up: as §2

Calls of active or inactive are those of the source. The rule behind the calls is not given here. Bounds are passed on as bounds.

T2 sequence (Q91Y86 whole entry, looked up): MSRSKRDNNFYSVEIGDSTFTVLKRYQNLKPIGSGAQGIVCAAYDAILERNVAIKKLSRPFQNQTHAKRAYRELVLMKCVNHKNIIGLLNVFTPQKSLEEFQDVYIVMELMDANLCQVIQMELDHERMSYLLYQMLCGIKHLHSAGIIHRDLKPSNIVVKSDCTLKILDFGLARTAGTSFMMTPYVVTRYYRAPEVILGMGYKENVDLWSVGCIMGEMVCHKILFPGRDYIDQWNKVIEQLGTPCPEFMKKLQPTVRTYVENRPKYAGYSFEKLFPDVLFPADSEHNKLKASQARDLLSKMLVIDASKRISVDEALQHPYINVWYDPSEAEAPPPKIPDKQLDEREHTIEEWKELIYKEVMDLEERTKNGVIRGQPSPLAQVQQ
T2 sequence (Q9WTU6 whole entry, looked up): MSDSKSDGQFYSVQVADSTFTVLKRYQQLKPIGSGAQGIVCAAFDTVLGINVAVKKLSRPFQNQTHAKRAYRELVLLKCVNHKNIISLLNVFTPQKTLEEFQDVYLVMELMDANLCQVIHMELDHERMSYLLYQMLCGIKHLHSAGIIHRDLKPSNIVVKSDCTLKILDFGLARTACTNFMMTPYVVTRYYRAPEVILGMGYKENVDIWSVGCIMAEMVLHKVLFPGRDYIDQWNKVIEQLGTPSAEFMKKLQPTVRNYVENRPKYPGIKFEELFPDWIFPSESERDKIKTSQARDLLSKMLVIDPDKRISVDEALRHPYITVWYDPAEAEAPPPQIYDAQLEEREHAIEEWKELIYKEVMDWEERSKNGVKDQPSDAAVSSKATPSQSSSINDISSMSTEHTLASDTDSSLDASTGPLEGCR
Chain of Mitogen-activated protein kinase 1 and 3 (ERK2 and ERK1) (Mus musculus) (P63085 whole entry, looked up): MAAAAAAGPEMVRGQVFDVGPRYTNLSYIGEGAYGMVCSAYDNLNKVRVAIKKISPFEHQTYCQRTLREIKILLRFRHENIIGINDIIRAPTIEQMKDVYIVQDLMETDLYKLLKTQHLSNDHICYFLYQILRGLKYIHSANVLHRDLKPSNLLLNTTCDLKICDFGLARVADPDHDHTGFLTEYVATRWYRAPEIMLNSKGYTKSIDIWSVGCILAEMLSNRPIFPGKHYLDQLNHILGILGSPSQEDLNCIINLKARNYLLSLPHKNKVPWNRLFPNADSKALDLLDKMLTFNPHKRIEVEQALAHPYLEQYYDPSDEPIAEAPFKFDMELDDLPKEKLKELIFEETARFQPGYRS
Chain of Mitogen-activated protein kinase 1 and 3 (ERK2 and ERK1) (Mus musculus) (Q63844 whole entry, looked up): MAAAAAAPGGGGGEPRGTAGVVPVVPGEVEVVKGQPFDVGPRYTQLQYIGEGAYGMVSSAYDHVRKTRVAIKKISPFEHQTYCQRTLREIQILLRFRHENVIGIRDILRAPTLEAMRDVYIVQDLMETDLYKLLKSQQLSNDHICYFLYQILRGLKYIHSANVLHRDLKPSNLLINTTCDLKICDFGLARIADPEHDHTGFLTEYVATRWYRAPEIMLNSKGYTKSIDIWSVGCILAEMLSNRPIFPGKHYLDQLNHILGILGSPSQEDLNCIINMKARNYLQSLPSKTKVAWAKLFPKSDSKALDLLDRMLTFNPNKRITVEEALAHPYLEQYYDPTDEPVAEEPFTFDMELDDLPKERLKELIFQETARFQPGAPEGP

`C=C1C(=O)O[C@@H]2[C@@H]3[C@@]4(C=C[C@@]3(C)[C@]3(C4)C(=O)O[C@@H]4[C@H]5C(C)=CC[C@H]5[C@](C)(O)C[C@H](OC(C)=O)[C@H]43)[C@](C)(O)CC[C@@H]12`: the “fold change (FC)” value with RAW264.7 [1] was determined as 0.15; on JNK1/JNK2 (Mus musculus) [4], 0.54; in the assay on RAW264.7 [5] it was 0.44; in the assay on RAW264.7 [6] it was 0.21; with RAW264.7 [9], 0.1; on JNK1/JNK2 (Mus musculus) [10], 0.71. In [11], the fold change (FC) came out at 0.76. Besides, the inhibition entry (in [2]; with RAW264.7 [8]; on JNK1/JNK2 (Mus musculus) [10]; in assay [11]) was “Active” each time. In addition, the inhibition result in the assay on RAW264.7 [3] was “Dose-dependent effect”. In addition, the “inhibition (INH)” value in the assay with RAW264.7 [7] is on record as above 84%.
